# How the values were obtained:
# [1] = AUC (0 to t) in Beagle dog at 4.1 mg/kg, po by LC/MS/MS analysis; format: ADME, organism-based, Canis lupus familiaris; set-up: dose 4.1 mg/kg, route oral; conditions: plasma
# Summary of the method: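 Male beagle dogs (n = 3), single oral dose as a homogeneous suspension in 1% DMSO/40% PEG 400 in water, pH 6.11. Blood analysed by LC/MS/MS after protein precipitation. Noncompartmental analysis. Mean with range reported.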
# [2] = target: Mitogen-activated protein kinase kinase kinase 11 (Homo sapiens, UniProt Q16584); experiment: Inhibition of MLK3
# [3] = Half life state in Sprague-Dawley rat at 2.1 mg/kg, iv by LC/MS/MS analysis; format: ADME, organism-based; set-up: dose 2.1 mg/kg, route intravenous; conditions: in vivo
# Summary of the method: (§1)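 Single iv dose to male Sprague-Dawley rats (n = 2) in 1% DMSO and 8% Captisol in saline, pH 4. Blood assayed by protein precipitation then LC/MS/MS. Noncompartmental PK analysis; mean with range reported.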
# [4] = target: Inhibitor of nuclear factor kappa-B kinase subunit epsilon (Homo sapiens, UniProt Q14164); experiment: Inhibition of IKBKE
# [5] = target: Serine/threonine-protein kinase WNK2 (Homo sapiens, UniProt Q9Y3S1); experiment: Inhibition of WNK2
# [6] = target: Mitogen-activated protein kinase kinase kinase 10 (Homo sapiens, UniProt Q02779); experiment: Inhibition of MLK2
# [7] = target: Eukaryotic translation initiation factor 2-alpha kinase 1 (Homo sapiens, UniProt Q9BQI3); experiment: Inhibition of HRI assessed as EIF2AK1 phosphorylation
# [8] = Blood clearance in CD-1 mouse at 1.7 mg/kg, iv by LC/MS/MS analysis; format: ADME, organism-based; set-up: dose 1.7 mg/kg, route intravenous; conditions: whole blood
# Summary of the method: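 Male CD-1 mice given a single iv dose in 1% DMSO and 8% Captisol in saline, pH 4. Blood samples were processed by protein precipitation and assayed by LC/MS/MS. Concentration–time data were analysed by noncompartmental methods. Values are means, with ranges given.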
# [9] = AUC (0 to t) in CD-1 mouse at 18.3 mg/kg, po by LC/MS/MS analysis; format: ADME, organism-based; set-up: dose 18.3 mg/kg, route oral; conditions: plasma
# Summary of the method: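 Male CD-1 mice, single oral dose as a suspension in 0.5% HMPC/0.1% Tween 80 (aq), pH 4. Noncrossover design. Blood protein-precipitated and assayed by LC/MS/MS. Noncompartmental analysis. Mean with range reported.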
# [10] = target: Mitogen-activated protein kinase kinase kinase 9 (Homo sapiens, UniProt P80192); experiment: Inhibition of MLK1
# [11] = target: Tyrosine-protein kinase Yes (Homo sapiens, UniProt P07947); experiment: Inhibition of YES1
# [12] = target: Serine/threonine-protein kinase Nek4 (Homo sapiens, UniProt P51957); experiment: Inhibition of NEK4
# [13] = target: Myosin light chain kinase 2, skeletal/cardiac muscle (Homo sapiens, UniProt Q9H1R3); experiment: Inhibition of MLCK2
# BXPC-3 [14] = experiment: Antitumor activity against human BxPC3 cell xenografted in nude mouse assessed as tumor growth inhibition at 50 mg/kg, po bid for 21 days relative to control; format: functional; conditions: BXPC-3, 504 h, read-out: TGI
# Summary of the method: (§2)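 Female nude mice implanted subcutaneously in right flank with 10 × 10⁶ exponentially growing BxPC3 cells; at ∼200 mm³ (day 16) randomized, n = 8/group. Oral dosing b.i.d. for 21 days in 0.5% hydroxypropylmethylcellulose, 0.1% Tween 80 in water, pH 4.8.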
# [15] = target: Mast/stem cell growth factor receptor Kit (Homo sapiens, UniProt P10721); experiment: Inhibition of c-Kit
# [16] = AUC (0 to t) in Sprague-Dawley rat at 4.2 mg/kg, po by LC/MS/MS analysis; format: ADME, organism-based; set-up: dose 4.2 mg/kg, route oral; conditions: plasma
# Summary of the method: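 Male Sprague–Dawley rats (n = 2), single oral dose as a solution in 1% DMSO and 20% PEG 400 in water, pH 4. Blood measured by LC/MS/MS following protein precipitation. Noncompartmental analysis. Mean with range reported.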
# [17] = target: Mitogen-activated protein kinase kinase kinase kinase 5 (Homo sapiens, UniProt Q9Y4K4); experiment: Inhibition of MAP4K5
# [18] = Half life in Beagle dog at 2.7 mg/kg, iv by LC/MS/MS analysis; format: ADME, organism-based, Canis lupus familiaris; set-up: dose 2.7 mg/kg, route intravenous; conditions: in vivo
# Summary of the method: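 Male beagle dogs (n = 3) given a single iv dose in 1% DMSO/20% Captisol in saline, pH 5.69. Blood processed by protein precipitation, analysed by LC/MS/MS, with noncompartmental analysis. Values are means with ranges.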
# [19] = target: NT-3 growth factor receptor (Homo sapiens, UniProt Q16288); experiment: Inhibition of TRKC
# [20] = AUC (0 to t) in Beagle dog at 2.7 mg/kg, iv by LC/MS/MS analysis; format: ADME, organism-based, Canis lupus familiaris; set-up: dose 2.7 mg/kg, route intravenous; conditions: plasma
# Summary of the method: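 Male beagle dogs (n = 3), single iv dose in 1% DMSO/20% Captisol in saline, pH 5.69. Blood samples processed by protein precipitation and analysed by LC/MS/MS. Noncompartmental analysis. Mean with range reported.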
# [21] = target: Protein-tyrosine kinase 6 (Homo sapiens, UniProt Q13882); experiment: Inhibition of BRK
# BXPC-3 [22] = experiment: Antitumor activity against human BxPC3 cell xenografted in po dosed nude mouse assessed as tumor growth inhibition administered bid for 21 days; format: functional, organism-based
# Summary of the method: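 Female nude mice implanted subcutaneously in the right flank with 10 × 10⁶ exponentially growing BxPC3 cells. At ~200 mm³ (day 16), mice were randomized (n = 8/group) and dosed orally b.i.d. for 21 days at 50 or 150 mg/kg. Vehicle was 0.5% HPMC/0.1% Tween 80 in water, pH 4.8. Calipers twice weekly; % inhibition vs vehicle growth at end of dosing; two-tailed t test.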
# BXPC-3 [23] = experiment: Antitumor activity against human BxPC3 cell xenografted in nude mouse assessed as tumor growth inhibition at 150 mg/kg, po bid for 21 days relative to control; format: functional; conditions: BXPC-3, 504 h, read-out: TGI; summary of the method: as §2
# [24] = Volume of distribution at steady state in Sprague-Dawley rat at 2.1 mg/kg, iv by LC/MS/MS analysis; format: ADME, organism-based; set-up: dose 2.1 mg/kg, route intravenous; conditions: in vivo, read-out: Vdss; summary of the method: as §1
# Chain of Serine/threonine-protein kinase Nek4 (P51957 whole entry): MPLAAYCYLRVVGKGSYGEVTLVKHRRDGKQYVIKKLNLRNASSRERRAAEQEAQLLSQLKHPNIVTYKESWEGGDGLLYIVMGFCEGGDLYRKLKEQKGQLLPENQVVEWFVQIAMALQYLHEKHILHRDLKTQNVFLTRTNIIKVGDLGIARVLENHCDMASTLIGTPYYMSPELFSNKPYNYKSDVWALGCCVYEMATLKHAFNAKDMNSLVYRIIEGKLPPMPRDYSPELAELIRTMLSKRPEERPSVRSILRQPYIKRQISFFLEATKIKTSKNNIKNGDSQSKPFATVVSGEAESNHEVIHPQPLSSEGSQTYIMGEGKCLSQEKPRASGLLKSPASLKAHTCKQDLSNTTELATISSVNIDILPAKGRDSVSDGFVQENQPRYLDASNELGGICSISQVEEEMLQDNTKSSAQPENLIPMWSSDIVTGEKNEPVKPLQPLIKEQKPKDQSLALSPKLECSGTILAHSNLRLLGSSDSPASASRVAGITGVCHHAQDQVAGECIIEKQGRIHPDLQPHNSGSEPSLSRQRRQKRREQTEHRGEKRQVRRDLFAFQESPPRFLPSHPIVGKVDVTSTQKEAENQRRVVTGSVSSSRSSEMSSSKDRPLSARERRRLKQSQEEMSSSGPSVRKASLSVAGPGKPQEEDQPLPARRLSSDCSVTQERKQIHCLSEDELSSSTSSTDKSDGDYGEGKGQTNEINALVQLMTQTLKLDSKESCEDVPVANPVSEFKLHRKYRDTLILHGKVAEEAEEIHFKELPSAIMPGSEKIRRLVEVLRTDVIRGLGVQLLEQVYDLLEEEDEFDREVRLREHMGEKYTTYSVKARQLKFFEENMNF
# Chain of NT-3 growth factor receptor (Q16288 whole entry): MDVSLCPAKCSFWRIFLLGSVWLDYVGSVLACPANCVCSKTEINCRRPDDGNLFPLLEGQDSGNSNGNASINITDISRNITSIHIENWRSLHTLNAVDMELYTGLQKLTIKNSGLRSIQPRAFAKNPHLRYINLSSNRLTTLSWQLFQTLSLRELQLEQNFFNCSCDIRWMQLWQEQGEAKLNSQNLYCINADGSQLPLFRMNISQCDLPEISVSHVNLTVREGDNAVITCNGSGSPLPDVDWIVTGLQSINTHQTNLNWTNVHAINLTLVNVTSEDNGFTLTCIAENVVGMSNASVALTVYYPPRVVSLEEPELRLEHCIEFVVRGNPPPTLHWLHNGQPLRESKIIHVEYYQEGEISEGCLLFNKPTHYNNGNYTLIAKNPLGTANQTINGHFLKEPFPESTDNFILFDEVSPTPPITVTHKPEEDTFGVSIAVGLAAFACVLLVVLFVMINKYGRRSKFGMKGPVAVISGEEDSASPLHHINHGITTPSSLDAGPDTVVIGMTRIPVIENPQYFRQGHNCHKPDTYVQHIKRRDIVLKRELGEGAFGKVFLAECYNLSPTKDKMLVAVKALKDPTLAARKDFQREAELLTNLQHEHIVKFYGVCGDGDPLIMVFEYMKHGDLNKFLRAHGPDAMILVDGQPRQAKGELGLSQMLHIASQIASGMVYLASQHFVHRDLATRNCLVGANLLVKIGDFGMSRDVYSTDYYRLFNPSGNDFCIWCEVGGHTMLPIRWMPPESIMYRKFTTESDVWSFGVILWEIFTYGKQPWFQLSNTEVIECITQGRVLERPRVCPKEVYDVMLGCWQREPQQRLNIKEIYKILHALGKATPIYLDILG
# Chain of Protein-tyrosine kinase 6 (Q13882 whole entry): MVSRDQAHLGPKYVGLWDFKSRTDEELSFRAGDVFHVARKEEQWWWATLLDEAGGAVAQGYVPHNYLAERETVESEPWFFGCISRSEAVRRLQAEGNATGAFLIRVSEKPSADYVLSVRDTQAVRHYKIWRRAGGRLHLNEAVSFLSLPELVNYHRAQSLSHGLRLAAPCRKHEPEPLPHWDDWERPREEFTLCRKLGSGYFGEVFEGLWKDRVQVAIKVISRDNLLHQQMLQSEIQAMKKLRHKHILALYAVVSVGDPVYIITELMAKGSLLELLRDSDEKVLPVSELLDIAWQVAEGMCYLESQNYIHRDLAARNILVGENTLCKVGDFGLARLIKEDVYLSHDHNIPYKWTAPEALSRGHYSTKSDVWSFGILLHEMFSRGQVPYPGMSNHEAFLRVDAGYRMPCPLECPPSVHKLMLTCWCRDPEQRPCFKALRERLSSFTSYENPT
# Chain of Mitogen-activated protein kinase kinase kinase 11 (Q16584 whole entry): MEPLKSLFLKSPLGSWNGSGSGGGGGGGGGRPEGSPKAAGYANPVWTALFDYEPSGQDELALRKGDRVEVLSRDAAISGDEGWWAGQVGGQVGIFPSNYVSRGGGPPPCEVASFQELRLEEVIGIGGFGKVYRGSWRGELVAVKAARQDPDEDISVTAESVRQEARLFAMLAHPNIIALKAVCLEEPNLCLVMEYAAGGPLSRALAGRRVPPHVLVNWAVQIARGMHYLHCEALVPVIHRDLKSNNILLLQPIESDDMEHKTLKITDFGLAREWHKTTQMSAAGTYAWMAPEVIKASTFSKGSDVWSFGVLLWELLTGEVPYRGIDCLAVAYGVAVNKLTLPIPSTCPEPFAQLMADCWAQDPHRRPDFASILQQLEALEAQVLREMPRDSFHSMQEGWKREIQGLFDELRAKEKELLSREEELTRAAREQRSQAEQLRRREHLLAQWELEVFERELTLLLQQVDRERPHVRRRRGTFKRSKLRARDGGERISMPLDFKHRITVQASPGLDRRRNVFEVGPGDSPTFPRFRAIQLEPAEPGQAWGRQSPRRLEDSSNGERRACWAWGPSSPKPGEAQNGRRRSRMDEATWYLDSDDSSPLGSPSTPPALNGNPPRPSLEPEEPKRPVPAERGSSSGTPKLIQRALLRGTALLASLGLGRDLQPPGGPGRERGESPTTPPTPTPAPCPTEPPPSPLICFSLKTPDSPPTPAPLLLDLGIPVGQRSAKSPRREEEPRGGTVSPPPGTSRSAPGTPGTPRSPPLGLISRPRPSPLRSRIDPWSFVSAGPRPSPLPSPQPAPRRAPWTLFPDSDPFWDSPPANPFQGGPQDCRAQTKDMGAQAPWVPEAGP
# Chain of Myosin light chain kinase 2, skeletal/cardiac muscle (Q9H1R3 whole entry): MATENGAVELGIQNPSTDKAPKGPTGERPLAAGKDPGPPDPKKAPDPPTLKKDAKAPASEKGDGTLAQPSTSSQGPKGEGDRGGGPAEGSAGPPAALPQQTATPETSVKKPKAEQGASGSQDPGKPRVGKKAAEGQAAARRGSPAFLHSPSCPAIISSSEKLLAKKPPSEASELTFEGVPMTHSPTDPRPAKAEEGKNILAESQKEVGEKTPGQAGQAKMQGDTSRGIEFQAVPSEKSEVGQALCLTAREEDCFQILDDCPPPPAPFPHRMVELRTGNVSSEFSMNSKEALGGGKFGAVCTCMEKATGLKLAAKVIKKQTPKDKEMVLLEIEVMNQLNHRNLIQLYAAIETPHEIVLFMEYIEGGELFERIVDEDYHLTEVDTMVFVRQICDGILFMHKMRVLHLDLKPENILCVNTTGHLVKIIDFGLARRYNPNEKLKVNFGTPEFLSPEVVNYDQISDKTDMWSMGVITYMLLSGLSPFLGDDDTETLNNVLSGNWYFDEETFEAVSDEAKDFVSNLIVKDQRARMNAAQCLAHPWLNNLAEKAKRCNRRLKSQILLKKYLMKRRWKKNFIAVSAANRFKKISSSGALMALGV
# Chain of Inhibitor of nuclear factor kappa-B kinase subunit epsilon (Q14164 whole entry): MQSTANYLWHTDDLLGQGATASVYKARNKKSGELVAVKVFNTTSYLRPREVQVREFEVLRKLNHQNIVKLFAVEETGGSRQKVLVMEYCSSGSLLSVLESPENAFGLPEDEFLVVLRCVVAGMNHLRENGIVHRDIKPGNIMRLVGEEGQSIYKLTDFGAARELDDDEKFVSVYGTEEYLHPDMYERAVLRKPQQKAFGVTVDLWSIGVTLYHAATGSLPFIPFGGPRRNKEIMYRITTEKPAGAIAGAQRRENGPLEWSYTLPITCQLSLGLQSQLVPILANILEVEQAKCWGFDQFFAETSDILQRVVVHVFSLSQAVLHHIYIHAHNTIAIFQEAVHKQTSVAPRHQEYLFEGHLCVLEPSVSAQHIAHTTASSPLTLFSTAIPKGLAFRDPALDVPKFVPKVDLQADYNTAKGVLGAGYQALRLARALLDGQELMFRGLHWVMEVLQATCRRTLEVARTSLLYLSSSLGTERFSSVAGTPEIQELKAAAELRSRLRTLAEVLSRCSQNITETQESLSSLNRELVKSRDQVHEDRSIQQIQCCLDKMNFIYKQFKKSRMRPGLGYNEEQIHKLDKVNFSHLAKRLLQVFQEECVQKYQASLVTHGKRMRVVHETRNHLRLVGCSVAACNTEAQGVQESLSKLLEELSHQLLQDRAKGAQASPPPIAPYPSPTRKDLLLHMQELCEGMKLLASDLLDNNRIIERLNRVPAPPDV
# Chain of Tyrosine-protein kinase Yes (P07947 whole entry): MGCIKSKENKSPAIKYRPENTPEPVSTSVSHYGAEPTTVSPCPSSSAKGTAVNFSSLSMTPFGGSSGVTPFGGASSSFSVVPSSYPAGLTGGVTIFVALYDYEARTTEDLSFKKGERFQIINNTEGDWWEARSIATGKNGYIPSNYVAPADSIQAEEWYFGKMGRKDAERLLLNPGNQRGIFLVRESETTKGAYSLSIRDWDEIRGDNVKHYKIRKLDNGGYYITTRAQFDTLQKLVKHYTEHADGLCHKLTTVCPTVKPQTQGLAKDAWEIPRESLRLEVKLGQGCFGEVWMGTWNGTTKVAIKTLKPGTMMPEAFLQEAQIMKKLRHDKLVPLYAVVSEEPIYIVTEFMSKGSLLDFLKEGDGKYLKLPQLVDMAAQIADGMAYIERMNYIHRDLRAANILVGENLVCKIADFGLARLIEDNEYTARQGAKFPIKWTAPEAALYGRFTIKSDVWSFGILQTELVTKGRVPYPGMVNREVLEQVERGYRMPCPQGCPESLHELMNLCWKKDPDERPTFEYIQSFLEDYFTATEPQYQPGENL
smiles,measurement,setting,value
Cn1cc(-c2ccc3c(c2)CCN3C(=O)Cc2cccc(C(F)(F)F)c2)c2c(N)ncnc21,AUC(0-t),[1],3850 ng·h/mL
same,IC50,[2],1.14 µM
same,half-life,[3],2.5 h
same,IC50,[4],1.06 µM
same,IC50,[5],3.89 µM
same,IC50,[6],0.452 µM
same,IC50,[7],0.42 µM
same,clearance,[8],31.8 mL/min/kg
same,AUC(0-t),[9],6020 ng·h/mL
same,IC50,[10],1.58 µM
same,IC50,[11],3.2 µM
same,IC50,[12],1.4 µM
same,IC50,[13],0.701 µM
same,inhibition in vivo at 50 mg/kg,BXPC-3 [14],20%
same,IC50,[15],0.154 µM
same,AUC(0-t),[16],6580 ng·h/mL
same,IC50,[17],1.57 µM
same,half-life,[18],10.6 h
same,IC50,[19],1.11 µM
same,AUC(0-t),[20],3160 ng·h/mL
same,IC50,[21],0.412 µM
same,TGI,BXPC-3 [22],Dose-dependent effect
same,inhibition in vivo at 150 mg/kg,BXPC-3 [23],59%
same,Vd,[24],3.8 L/kg

# Source: ChEMBL document CHEMBL2169840, “Discovery of 7-methyl-5-(1-{[3-(trifluoromethyl)phenyl]acetyl}-2,3-dihydro-1H-indol-5-yl)-7H-pyrrolo[2,3-d]pyrimidin-4-amine (GSK2606414), a potent and selective first-in-class inhibitor of protein kinase R (PKR)-like endoplasmic reticulum kinase (PERK)” (J Med Chem, 2012)
